Reference: ChEMBL document CHEMBL1124813, “Synthesis and antiinflammatory activity of novel 12 beta-substituted analogues of betamethasone” (1990)
Where “and” joins values, the source holds several entries; their conditions need not be identical. Equal values may be shown once.

Tests used:
Assay type in all cases: functional
[1] = test system: Mus musculus; assay: Topical Antiinflammatory activity was measured in the TPA induced mouse ear edema assay at 300 ugm/mouse.
How it was run: (§1)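 Mouse ear edema induced by topical TPA at 8.8 nmol/mouse, with the test steroid applied topically to the ear.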

[2] = test system: Mus musculus; assay: Systemic Antiinflammatory activity was measured in the TPA induced mouse ear edema assay at 300 ugm/mouse.
How it was run: (§2)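 Systemic absorption was assessed by the contralateral ear assay. Ear edema was induced with TPA (8.8 nmol/mouse) and scored on the ear opposite the one receiving the topical corticoid.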

[3] = test system: Mus musculus; assay: ED100 of was measured in the TPA induced mouse ear edema assay.; how it was run: as §1
[4] = organism: Mus musculus; assay: Percentage systemic effect to assess the degree of absorption was measured at 100 ug/mouse.
How it was run: (§3)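 Systemic effect was measured after repeated topical high-dose applications to the mouse ear. Thymic involution was read as loss of thymus weight (n = 6). Adrenal suppression was read as inhibition of the stress-induced rise in plasma cortisol (n = 6).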

[5] = organism: Mus musculus; assay: Percentage systemic effect to assess the degree of absorption was measured at 200 ug/mouse.; how it was run: as §3
[6] = organism: Mus musculus; assay: Percentage systemic effect to assess the degree of absorption was measured at 50 ug/mouse; how it was run: as §3
[7] = test system: Mus musculus; assay: Topical Antiinflammatory activity was measured in the TPA induced mouse ear edema assay at 200 ug/mouse.; how it was run: as §1
[8] = test system: Mus musculus; assay: Topical Antiinflammatory activity was measured in the TPA induced mouse ear edema assay at 50 ug/mouse.; how it was run: as §1
[9] = organism: Mus musculus; assay: Atrophogenicity potency was observed in mouse at given dose at 300 ugm/mouse.
[10] = test system: Mus musculus; assay: Systemic Antiinflammatory activity was measured in the TPA induced mouse ear edema assay at 100 ug/mouse.; how it was run: as §2
[11] = test system: Mus musculus; assay: Systemic Antiinflammatory activity was measured in the TPA induced mouse ear edema assay at 200 ug/mouse.; how it was run: as §2
[12] = test system: Mus musculus; assay: Systemic Antiinflammatory activity was measured in the TPA induced mouse ear edema assay at 50 ug/mouse; how it was run: as §2
[13] = test system: Mus musculus; assay: Topical Antiinflammatory activity was measured in the TPA induced mouse ear edema assay at 100 ug/mouse.; how it was run: as §1
[14] = organism: Mus musculus; assay: Skin thickness of mouse was measured at 300 ugm/mouse.
[15] = organism: Mus musculus; assay: Percentage systemic effect to assess the degree of absorption was measured 40 ugm/mouse.; how it was run: as §3
[16] = organism: Mus musculus; assay: Percentage systemic effect to assess the degree of absorption was measured at 10 ug/mouse.; how it was run: as §3
[17] = test system: Mus musculus; assay: Topical Antiinflammatory activity was measured in the TPA induced mouse ear edema assay at 10 ug/mouse.; how it was run: as §1
[18] = test system: Mus musculus; assay: Topical Antiinflammatory activity was measured in the TPA induced mouse ear edema assay at 40 ugm/mouse.; how it was run: as §1
[19] = organism: Mus musculus; assay: Atrophogenicity potency was observed in mouse at 200 ug/mouse.
[20] = test system: Mus musculus; assay: Systemic Antiinflammatory activity was measured in the TPA induced mouse ear edema assay at 10 ug/mouse.; how it was run: as §2
[21] = test system: Mus musculus; assay: Systemic Antiinflammatory activity was measured in the TPA induced mouse ear edema assay at 40 ugm/mouse.; how it was run: as §2
[22] = organism: Mus musculus; assay: Skin thickness of mouse was measured at 200 ug/mouse
[23] = organism: Mus musculus; assay: Percentage systemic effect to assess the degree of absorption was measured at 50 ug/mouse.; how it was run: as §3
[24] = organism: Mus musculus; assay: Percentage systemic effect to assess the degree of absorption was measured at 300 ugm/mouse.; how it was run: as §3
[25] = test system: Mus musculus; assay: Systemic Antiinflammatory activity was measured in the TPA induced mouse ear edema assay at 50 ug/mouse.; how it was run: as §2
[26] = organism: Mus musculus; assay: Percentage systemic effect to assess the degree of absorption was measured at 40 ugm/mouse.; how it was run: as §3
[27] = organism: Mus musculus; assay: Percentage systemic effect to assess the degree of absorption was measured 25 ug/mouse; how it was run: as §3
[28] = organism: Mus musculus; assay: Percentage systemic effect to assess the degree of absorption was measured 75 ug/mouse; how it was run: as §3
[29] = test system: Mus musculus; assay: Topical Antiinflammatory activity was measured in the TPA induced mouse ear edema assay at 2.5 ug/mouse.; how it was run: as §1
[30] = test system: Mus musculus; assay: Topical Antiinflammatory activity was measured in the TPA induced mouse ear edema assay at 25 ug/mouse.; how it was run: as §1
[31] = organism: Mus musculus; assay: Atrophogenicity potency was observed in mouse at 75 ug/mouse.
[32] = test system: Mus musculus; assay: Systemic Antiinflammatory activity was measured in the TPA induced mouse ear edema assay at 2.5 ug/mouse; how it was run: as §2
[33] = test system: Mus musculus; assay: Systemic Antiinflammatory activity was measured in the TPA induced mouse ear edema assay at 25 ug/mouse; how it was run: as §2
[34] = test system: Mus musculus; assay: Systemic Antiinflammatory activity was measured in the TPA induced mouse ear edema assay at 75 ug/mouse; how it was run: as §2
[35] = organism: Mus musculus; assay: Skin thickness of mouse was measured at 75 ug/mouse
[36] = test system: Mus musculus; assay: Topical Antiinflammatory activity was measured in the TPA induced mouse ear edema assay at 75 ug/mouse.; how it was run: as §1
[37] = organism: Mus musculus; assay: Percentage systemic effect to assess the degree of absorption was measured at 2.5 ug/mouse; how it was run: as §3
[38] = organism: Mus musculus; assay: Percentage systemic effect to assess the degree of absorption was measured at 75 ug/mouse; how it was run: as §3
[39] = organism: Mus musculus; assay: Skin thickness of mouse was measured at 75 ug/mouse.

Compound: CCCC(=O)O[C@@H]1[C@H](O)[C@@]2(Br)C(CCC3=CC(=O)C=C[C@@]32C)[C@@H]2C[C@H](C)[C@](OC(=O)CC)(C(=O)COC(=O)CC)[C@@]12C (stereo partly drawn)
- Potency [1]: 68%
- Potency [2]: 0%

Compound: CCC(=O)OCC(=O)[C@@]1(OC(=O)CC)[C@@H](C)C[C@H]2C3CCC4=CC(=O)C=C[C@]4(C)[C@@]3(Cl)[C@@H](O)[C@@H](OC(=O)CC)[C@@]21C (stereo partly drawn)
- ED100 [3]: 400 µg
- Systemic effect [4]: 5%
- Systemic effect [5]: 0% and 6%
- Systemic effect [6]: 4% and 5%
- Potency [7]: 71%
- Potency [1]: 84%
- Potency [8]: 47%
- Potency [9]: 0.1%
- Potency [10]: 0%
- Potency [11]: 0%
- Potency [2]: 0%
- Potency [12]: 0%
- Potency [13]: 53%
- Skin thickness [14]: 16.5

Compound: CCC(=O)OCC(=O)[C@@]1(OC(=O)CC)[C@@H](C)C[C@H]2C3CCC4=CC(=O)C=C[C@]4(C)[C@@]3(Br)[C@@H](O)[C@@H](OC(=O)CC)[C@@]21C (stereo partly drawn)
- ED100 [3]: 325 µg
- Systemic effect [4]: 6%
- Systemic effect [5]: 2% and 0%
- Systemic effect [6]: 2%
- Potency [7]: 70%
- Potency [1]: 96%
- Potency [8]: 36%
- Potency [10]: 0%
- Potency [11]: 0%
- Potency [2]: 0%
- Potency [12]: 0%
- Potency [13]: 45%

Compound: CCC(=O)OCC(=O)[C@@]1(OC(=O)CC)[C@@H](C)C[C@H]2C3CCC4=CC(=O)C=C[C@]4(C)[C@@]3(Br)[C@@H](O)[C@@H](OC(=O)c3ccco3)[C@@]21C (stereo partly drawn)
- Potency [1]: 69%
- Potency [2]: 0%

Compound: CCC(=O)OCC(=O)[C@@]1(OC(=O)CC)[C@@H](C)C[C@H]2C3CCC4=CC(=O)C=C[C@]4(C)[C@@]3(Br)[C@@H](O)[C@@H](OC(=O)c3ccccc3)[C@@]21C (stereo partly drawn)
- Potency [1]: 84%
- Potency [2]: 0%

Compound: CCC(=O)OCC(=O)[C@@]1(OC(=O)CC)[C@@H](C)C[C@H]2C3CCC4=CC(=O)C=C[C@]4(C)[C@@]3(Cl)[C@@H](O)[C@@H](O)[C@@]21C (stereo partly drawn)
- ED100 [3]: 160 µg
- Systemic effect [15]: 0% and 13%
- Systemic effect [4]: 5% and 14%
- Systemic effect [16]: 4% and 2%
- Potency [17]: 41%
- Potency [18]: 67%
- Potency [19]: 15.7%
- Potency [10]: 21%
- Potency [20]: 0%
- Potency [21]: 5%
- Potency [13]: 81%
- Skin thickness [22]: 13.92

Compound: CCC(=O)OCC(=O)[C@@]1(OC(=O)CC)[C@@H](C)C[C@H]2C3CCC4=CC(=O)C=C[C@]4(C)[C@@]3(Br)[C@@H](O)[C@@H](O)[C@@]21C (stereo partly drawn)
- ED100 [3]: 325 µg
- Systemic effect [4]: 0% and 14%
- Systemic effect [5]: 7% and 15%
- Systemic effect [23]: 7% and 12%
- Systemic effect [24]: 7% and 15%
- Potency [7]: 91%
- Potency [1]: 99%
- Potency [8]: 57%
- Potency [10]: 17%
- Potency [11]: 17%
- Potency [2]: 22%
- Potency [25]: 16%
- Potency [13]: 86%

Compound: CCC(=O)OCC(=O)[C@@]1(OC(=O)CC)[C@@H](C)C[C@H]2C3CCC4=CC(=O)C=C[C@]4(C)[C@@]3(F)[C@@H](O)[C@@H](OC(=O)CC)[C@@]21C (stereo partly drawn)
- ED100 [3]: 400 µg
- Systemic effect [4]: 4% and 0%
- Systemic effect [16]: 0%
- Systemic effect [26]: 1% and 6%
- Potency [17]: 21%
- Potency [7]: 77%
- Potency [18]: 50%
- Potency [10]: 0%
- Potency [20]: 0%
- Potency [11]: 0%
- Potency [21]: 0%
- Potency [13]: 69%

Compound: CCC(=O)OCC(=O)[C@@]1(OC(=O)CC)[C@@H](C)C[C@H]2C3CCC4=CC(=O)C=C[C@]4(C)[C@@]3(Br)[C@@H](O)[C@@H](OC(=O)CC(C)C)[C@@]21C (stereo partly drawn)
- Potency [1]: 54%
- Potency [2]: 0%

Compound: CCC(=O)OCC(=O)[C@@]1(OC(=O)CC)[C@@H](C)C[C@H]2C3CCC4=CC(=O)C=C[C@]4(C)[C@@]3(F)[C@@H](O)[C@@H](O)[C@@]21C (stereo partly drawn)
- ED100 [3]: 140 µg
- Systemic effect [15]: 13% and 10%
- Systemic effect [4]: 21% and 30%
- Systemic effect [16]: 9% and 1%
- Potency [17]: 46%
- Potency [18]: 60%
- Potency [10]: 19%
- Potency [20]: 7%
- Potency [21]: 11%
- Potency [13]: 82%

Compound: CCC(=O)OCC(=O)[C@@]1(OC(=O)CC)[C@@H](C)C[C@H]2[C@@H]3CCC4=CC(=O)C=C[C@]4(C)[C@@]3(Cl)[C@@H](O)C[C@@]21C [BECLOMETHASONE DIPROPIONATE]
- ED100 [3]: 110 µg
- Systemic effect [27]: 52% and 32%
- Systemic effect [28]: 67% and 36%
- Potency [29]: 60%
- Potency [30]: 78%
- Potency [31]: 51%
- Potency [32]: 12%
- Potency [33]: 40%
- Potency [34]: 52%
- Skin thickness [35]: 8.12
- Potency [36]: 93%

Compound: CCC(=O)OCC(=O)[C@@]1(OC(=O)CC)[C@@H](C)C[C@H]2[C@@H]3CCC4=CC(=O)C=C[C@]4(C)[C@@]3(F)[C@@H](O)C[C@@]21C [BETAMETHASONE DIPROPIONATE]
- ED100 [3]: 110 µg
- Systemic effect [37]: 30% and 12%
- Systemic effect [38]: 87% and 37%
- Skin thickness [39]: 9.39
- Potency [29]: 59%
- Potency [30]: 76%
- Potency [31]: 43%
- Potency [32]: 27%
- Potency [33]: 30%
- Potency [34]: 72%
- Potency [36]: 93%
